# Source: ChEMBL document CHEMBL4266056, “Discovery and Pharmacology of a Novel Somatostatin Subtype 5 (SSTR5) Antagonist: Synergy with DPP-4 Inhibition” (ACS Med Chem Lett, 2018)
# Calls of active or inactive are those of the source. No cut-off for these calls is given here.
# What was measured:
# [1] = Unbound plasma concentration in C57BL/6N mouse plasma at 1 mg/kg, po measured at 3 hrs; assay type: ADME, organism-based; conditions: in vivo
# [2] = Drug uptake in C57BL/6N mouse whole blood at 0.3 mg/kg, po measured at 3 hrs; assay type: ADME, organism-based; conditions: read-out: Drug uptake
# How it was run: (§1)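 Whole-blood compound exposure was measured 3 h after oral dosing (0.03-3 mg/kg) in HFD mice run through the OGTT dose titration. Unbound levels were derived using the plasma free fraction.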
# [3] = tested on: Mus musculus; test: Antidiabetic activity in HFD fed SSTR5 knock-out C57BL/6N mouse assessed as decrease in blood glucose AUC at 0.03 to 3 mg/kg administered as single oral dose pretreated for 60 mins followed by glucose challenge measured after 120 mins by OGTT; assay type: functional, organism-based
# [4] = Fraction unbound in rat plasma at 0.1 uM using [3H]-labeled compound; assay type: ADME, cell-free
# [5] = Unbound plasma concentration in C57BL/6N mouse plasma at 3 mg/kg, po measured at 3 hrs; assay type: ADME, organism-based; conditions: in vivo
# [6] = Volume of distribution in rat at 1 mg/kg, iv or 2 mg/kg, po; assay type: ADME, organism-based; conditions: in vivo
# [7] = tested on: Pancreatic islet; test: Induction of glucose-dependent insulin secretion in human pancreatic islets at 0.5 to 5 uM preincubated for 30 mins with 16 mM glucose followed by compound addition measured after 60 mins by ELISA; assay type: functional, cell-based
# How it was run: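 Isolated pancreatic islets from non-diabetic human donors were incubated with compound at 0.5 or 5 µM in 2 mM (G2) or 16 mM (G16) glucose. Insulin secretion was measured against a DMSO control, with P<0.05 significance.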
# [8] = Volume of distribution in dog at […], iv or 1 mg/kg, po; assay type: ADME, organism-based, Canis lupus familiaris; conditions: in vivo
# [9] = tested on: Mus musculus; test: Induction of hypoglycemia in C57BL/6N mouse assessed as decrease in basal blood glucose levels at 3 to 30 mg/kg, po measured over 5 hrs; assay type: organism-based; conditions: in vivo
# [10] = tested on: Mus musculus; test: Antidiabetic activity in HFD fed C57BL/6N mouse assessed as decrease in blood glucose AUC at 0.3 mg/kg administered as single oral dose pretreated for 60 mins followed by glucose challenge measured after 120 mins by OGTT; assay type: functional; design: scale not given: the % may be the effect or the level left
# How it was run: (§2)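 Oral dose titration (0.03-3 mg/kg) in HFD-fed mice, n=8. Dosing was followed by an oral glucose tolerance test. Net blood glucose AUC was expressed as % reduction versus vehicle, with P values versus vehicle.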
# [11] = biological target: Sodium channel protein type 5 subunit alpha (Homo sapiens, UniProt Q14524); test: Inhibition of Nav1.5 (unknown origin)
# [12] = Drug uptake in C57BL/6N mouse whole blood at 0.1 mg/kg, po measured at 3 hrs; assay type: ADME, organism-based; conditions: read-out: Drug uptake; how it was run: as §1
# [13] = tested on: Mus musculus; test: Antidiabetic activity in HFD fed C57BL/6N mouse assessed as decrease in blood glucose AUC at 1 mg/kg administered as single oral dose pretreated for 60 mins followed by glucose challenge measured after 120 mins by OGTT; assay type: functional; design: scale not given: the % may be the effect or the level left; how it was run: as §2
# [14] = biological target: Somatostatin receptor type 4 (Homo sapiens, UniProt P31391); test: Antagonist activity at human SSTR4 expressed in CHO-K1 cell membranes; assay type: functional, cell-based
# How it was run: (§3)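 Counter-screen by filtration membrane binding: competitive displacement of radiolabeled SST-28 from cell membranes expressing human SSTR1, SSTR2, SSTR3 or SSTR4. The IC50 is the mean of at least duplicate experiments within a maximal threefold range.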
# [15] = Aqueous solubility of the compound in neutral solution; assay type: physicochemical
# [16] = Half life in dog at […], iv or 1 mg/kg, po; assay type: ADME, organism-based, Canis lupus familiaris; conditions: in vivo
# [17] = Fraction unbound in human plasma at 0.1 uM using [3H]-labeled compound; assay type: ADME, cell-free
# [18] = biological target: Voltage-dependent L-type calcium channel subunit alpha-1C (Homo sapiens, UniProt Q13936); test: Inhibition of Cav1.2 (unknown origin)
# [19] = Fraction unbound in rhesus monkey plasma at 0.1 uM using [3H]-labeled compound; assay type: ADME, cell-free, Macaca mulatta
# [20] = Half life in rat at 1 mg/kg, iv or 2 mg/kg, po; assay type: ADME, organism-based; conditions: in vivo
# How it was run: (§4)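 Rat pharmacokinetics after separate intravenous (1 mg/kg) and oral (2 mg/kg) dosing. Clearance is reported in mL/kg/min and half-life in hours. Oral bioavailability is given as F (%).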
# [21] = tested on: Mus musculus; test: Antidiabetic activity in HFD fed C57BL/6N mouse assessed as decrease in blood glucose AUC at 3 mg/kg administered as single oral dose pretreated for 60 mins followed by glucose challenge measured after 120 mins by OGTT; assay type: functional; design: scale not given: the % may be the effect or the level left; how it was run: as §2
# [22] = biological target: Potassium voltage-gated channel subfamily E member 1 (Homo sapiens, UniProt P15382); test: Inhibition of IKs (unknown origin)
# [23] = biological target: Somatostatin receptor type 2 (Homo sapiens, UniProt P30874); test: Antagonist activity at human SSTR2 expressed in CHO-K1 cell membranes; assay type: functional, cell-based; how it was run: as §3
# [24] = biological target: Voltage-gated inwardly rectifying potassium channel KCNH2 (Homo sapiens, UniProt Q12809); test: Inhibition of MK-499 binding to human ERG
# [25] = Solubility of the compound in 10% tween formulation; assay type: physicochemical
# [26] = Volume of distribution in rhesus monkey at […], iv or 1 mg/kg, po; assay type: ADME, organism-based, Macaca mulatta; conditions: in vivo
# [27] = Unbound plasma concentration in C57BL/6N mouse plasma at 0.3 mg/kg, po measured at 3 hrs; assay type: ADME, organism-based; conditions: in vivo
# [28] = Unbound plasma concentration in C57BL/6N mouse plasma at 0.03 mg/kg, po measured at 3 hrs; assay type: ADME, organism-based; conditions: in vivo
# [29] = tested on: Pancreatic islet; test: Induction of glucose-dependent insulin secretion in human pancreatic islets at 0.5 and 5 uM preincubated for 30 mins with glucose followed by compound addition measured after 60 mins by ELISA
# [30] = Oral bioavailability in rat at 2 mg/kg; assay type: ADME, organism-based; conditions: in vivo; how it was run: as §4
# [31] = biological target: Cytochrome P450 3A4 (Homo sapiens, UniProt P08684); test: Inhibition of human CYP3A4; assay type: ADME
# [32] = Oral bioavailability in rhesus monkey at 1 mg/kg; assay type: ADME, organism-based, Macaca mulatta; conditions: in vivo
# [33] = biological target: Somatostatin receptor type 1 (Homo sapiens, UniProt P30872); test: Antagonist activity at human SSTR1 expressed in CHO-K1 cell membranes; assay type: functional, cell-based; how it was run: as §3
# [34] = biological target: Cytochrome P450 2D6 (Homo sapiens, UniProt P10635); test: Inhibition of human CYP2D6; assay type: ADME
# Chain of Cytochrome P450 2D6 (P10635 whole entry): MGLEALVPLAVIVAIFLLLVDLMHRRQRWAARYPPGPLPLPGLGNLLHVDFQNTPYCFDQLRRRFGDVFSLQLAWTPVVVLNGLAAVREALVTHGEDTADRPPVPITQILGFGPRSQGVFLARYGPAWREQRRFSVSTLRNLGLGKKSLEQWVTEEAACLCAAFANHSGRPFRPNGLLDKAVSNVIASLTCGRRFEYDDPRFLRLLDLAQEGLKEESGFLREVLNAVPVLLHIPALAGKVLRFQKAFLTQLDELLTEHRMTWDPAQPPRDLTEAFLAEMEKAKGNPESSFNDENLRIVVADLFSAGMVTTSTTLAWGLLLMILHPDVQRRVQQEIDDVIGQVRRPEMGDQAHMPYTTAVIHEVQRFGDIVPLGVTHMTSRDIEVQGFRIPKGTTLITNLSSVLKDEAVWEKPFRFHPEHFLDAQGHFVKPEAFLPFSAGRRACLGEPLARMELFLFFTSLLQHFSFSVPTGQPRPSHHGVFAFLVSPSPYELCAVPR
# Chain of Somatostatin receptor type 4 (P31391 whole entry): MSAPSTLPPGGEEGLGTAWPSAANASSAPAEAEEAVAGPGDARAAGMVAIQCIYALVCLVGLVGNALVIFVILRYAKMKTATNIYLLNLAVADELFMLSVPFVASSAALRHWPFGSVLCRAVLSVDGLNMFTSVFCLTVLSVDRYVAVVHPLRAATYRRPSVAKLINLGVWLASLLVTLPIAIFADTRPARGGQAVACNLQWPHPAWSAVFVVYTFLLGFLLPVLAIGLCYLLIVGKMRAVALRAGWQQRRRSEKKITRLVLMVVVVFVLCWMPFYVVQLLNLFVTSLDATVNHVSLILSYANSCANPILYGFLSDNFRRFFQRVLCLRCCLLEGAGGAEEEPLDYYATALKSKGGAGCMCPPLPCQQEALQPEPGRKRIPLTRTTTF
# Chain of Cytochrome P450 3A4 (P08684 whole entry): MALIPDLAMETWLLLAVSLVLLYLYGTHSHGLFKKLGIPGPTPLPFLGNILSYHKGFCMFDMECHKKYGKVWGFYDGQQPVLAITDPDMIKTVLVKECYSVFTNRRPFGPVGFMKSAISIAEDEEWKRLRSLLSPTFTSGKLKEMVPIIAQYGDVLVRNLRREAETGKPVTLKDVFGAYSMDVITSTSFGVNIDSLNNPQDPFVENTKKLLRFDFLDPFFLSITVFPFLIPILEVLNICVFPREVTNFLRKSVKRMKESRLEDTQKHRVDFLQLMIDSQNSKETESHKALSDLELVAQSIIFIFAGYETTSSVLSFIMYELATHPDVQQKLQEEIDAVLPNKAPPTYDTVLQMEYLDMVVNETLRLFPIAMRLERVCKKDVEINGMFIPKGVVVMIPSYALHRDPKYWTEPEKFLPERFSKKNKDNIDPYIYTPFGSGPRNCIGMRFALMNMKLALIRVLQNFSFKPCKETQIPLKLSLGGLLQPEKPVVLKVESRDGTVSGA
# Chain of Voltage-gated inwardly rectifying potassium channel KCNH2 (Q12809 whole entry): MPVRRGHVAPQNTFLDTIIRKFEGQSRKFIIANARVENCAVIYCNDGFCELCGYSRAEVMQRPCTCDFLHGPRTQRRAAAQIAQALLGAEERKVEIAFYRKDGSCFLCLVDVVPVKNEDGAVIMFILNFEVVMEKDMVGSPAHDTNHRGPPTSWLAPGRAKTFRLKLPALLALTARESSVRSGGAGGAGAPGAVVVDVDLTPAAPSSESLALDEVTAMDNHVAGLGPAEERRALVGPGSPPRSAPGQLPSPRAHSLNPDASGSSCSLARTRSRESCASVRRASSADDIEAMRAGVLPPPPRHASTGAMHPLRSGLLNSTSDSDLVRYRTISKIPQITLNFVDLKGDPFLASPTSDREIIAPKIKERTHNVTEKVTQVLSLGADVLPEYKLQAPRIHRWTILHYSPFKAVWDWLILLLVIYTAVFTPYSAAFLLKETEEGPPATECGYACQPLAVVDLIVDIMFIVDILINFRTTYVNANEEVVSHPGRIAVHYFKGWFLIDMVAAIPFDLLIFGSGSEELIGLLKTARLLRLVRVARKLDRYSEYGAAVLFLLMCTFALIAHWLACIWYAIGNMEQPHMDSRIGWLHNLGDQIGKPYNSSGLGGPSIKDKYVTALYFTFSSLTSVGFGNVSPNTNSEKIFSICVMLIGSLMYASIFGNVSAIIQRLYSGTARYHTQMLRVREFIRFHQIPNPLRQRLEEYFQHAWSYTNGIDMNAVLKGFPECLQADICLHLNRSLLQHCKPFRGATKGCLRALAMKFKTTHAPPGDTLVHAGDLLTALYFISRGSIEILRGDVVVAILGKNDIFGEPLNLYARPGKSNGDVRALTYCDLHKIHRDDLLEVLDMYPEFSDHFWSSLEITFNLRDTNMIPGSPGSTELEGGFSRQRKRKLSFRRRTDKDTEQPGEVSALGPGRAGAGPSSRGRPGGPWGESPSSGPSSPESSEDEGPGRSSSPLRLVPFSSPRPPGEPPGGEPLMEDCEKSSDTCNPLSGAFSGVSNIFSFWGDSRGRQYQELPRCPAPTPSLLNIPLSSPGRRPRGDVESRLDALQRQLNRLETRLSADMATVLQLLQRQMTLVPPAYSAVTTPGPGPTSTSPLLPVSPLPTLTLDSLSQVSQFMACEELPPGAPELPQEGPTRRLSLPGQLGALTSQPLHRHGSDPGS
# Chain of Sodium channel protein type 5 subunit alpha (Q14524 whole entry): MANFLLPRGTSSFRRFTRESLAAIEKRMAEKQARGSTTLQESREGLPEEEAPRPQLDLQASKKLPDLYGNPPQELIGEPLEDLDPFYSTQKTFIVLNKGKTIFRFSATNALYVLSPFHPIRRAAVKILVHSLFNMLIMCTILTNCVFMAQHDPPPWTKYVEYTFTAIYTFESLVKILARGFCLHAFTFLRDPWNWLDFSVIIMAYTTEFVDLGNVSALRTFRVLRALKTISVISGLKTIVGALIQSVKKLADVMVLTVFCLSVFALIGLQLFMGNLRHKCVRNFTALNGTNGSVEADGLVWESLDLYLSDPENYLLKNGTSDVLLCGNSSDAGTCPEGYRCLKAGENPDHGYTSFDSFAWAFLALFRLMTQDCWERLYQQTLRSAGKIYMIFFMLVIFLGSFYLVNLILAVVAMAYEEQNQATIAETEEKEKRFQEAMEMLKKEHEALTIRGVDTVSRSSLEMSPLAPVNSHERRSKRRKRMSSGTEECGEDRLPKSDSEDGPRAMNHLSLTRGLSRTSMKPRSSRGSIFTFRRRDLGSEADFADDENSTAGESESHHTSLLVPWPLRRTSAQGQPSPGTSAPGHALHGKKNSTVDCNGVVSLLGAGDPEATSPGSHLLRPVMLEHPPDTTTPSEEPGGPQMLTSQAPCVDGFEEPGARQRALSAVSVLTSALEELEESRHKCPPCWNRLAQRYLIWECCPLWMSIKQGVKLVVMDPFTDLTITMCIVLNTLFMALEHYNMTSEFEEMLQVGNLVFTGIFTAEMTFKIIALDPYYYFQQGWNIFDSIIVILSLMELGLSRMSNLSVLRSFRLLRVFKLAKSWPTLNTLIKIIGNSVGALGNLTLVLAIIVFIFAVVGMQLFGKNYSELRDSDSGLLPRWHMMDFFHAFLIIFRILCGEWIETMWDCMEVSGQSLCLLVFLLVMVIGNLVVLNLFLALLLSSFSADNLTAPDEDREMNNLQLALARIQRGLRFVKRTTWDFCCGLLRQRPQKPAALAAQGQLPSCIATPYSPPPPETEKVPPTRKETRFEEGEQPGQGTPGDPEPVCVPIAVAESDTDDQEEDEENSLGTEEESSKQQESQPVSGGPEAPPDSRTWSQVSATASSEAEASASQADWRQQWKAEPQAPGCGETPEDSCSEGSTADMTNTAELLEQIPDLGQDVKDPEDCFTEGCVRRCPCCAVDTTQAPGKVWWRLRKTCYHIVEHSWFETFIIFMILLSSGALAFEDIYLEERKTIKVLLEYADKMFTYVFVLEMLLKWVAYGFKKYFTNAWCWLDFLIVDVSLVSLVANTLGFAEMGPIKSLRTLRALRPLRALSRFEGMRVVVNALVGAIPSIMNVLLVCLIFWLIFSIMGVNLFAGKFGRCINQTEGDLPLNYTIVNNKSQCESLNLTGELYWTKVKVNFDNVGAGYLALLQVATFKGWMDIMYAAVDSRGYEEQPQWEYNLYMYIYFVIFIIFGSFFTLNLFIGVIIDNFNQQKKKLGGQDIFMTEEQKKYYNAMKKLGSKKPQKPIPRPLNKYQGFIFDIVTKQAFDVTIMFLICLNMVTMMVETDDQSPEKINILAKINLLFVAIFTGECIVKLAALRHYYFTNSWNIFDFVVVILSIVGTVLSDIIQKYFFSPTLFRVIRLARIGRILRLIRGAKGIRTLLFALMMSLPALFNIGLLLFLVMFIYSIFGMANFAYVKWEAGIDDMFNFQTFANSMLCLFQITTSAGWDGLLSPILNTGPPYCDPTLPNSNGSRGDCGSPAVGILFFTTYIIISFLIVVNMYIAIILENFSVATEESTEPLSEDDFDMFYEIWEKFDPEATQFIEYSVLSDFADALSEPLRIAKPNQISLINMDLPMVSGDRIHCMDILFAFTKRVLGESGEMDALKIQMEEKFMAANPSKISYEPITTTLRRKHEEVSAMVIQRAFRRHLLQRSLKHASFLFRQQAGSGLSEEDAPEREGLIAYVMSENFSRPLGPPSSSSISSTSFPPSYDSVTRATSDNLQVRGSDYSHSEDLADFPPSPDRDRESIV
# Chain of Somatostatin receptor type 2 (P30874 whole entry): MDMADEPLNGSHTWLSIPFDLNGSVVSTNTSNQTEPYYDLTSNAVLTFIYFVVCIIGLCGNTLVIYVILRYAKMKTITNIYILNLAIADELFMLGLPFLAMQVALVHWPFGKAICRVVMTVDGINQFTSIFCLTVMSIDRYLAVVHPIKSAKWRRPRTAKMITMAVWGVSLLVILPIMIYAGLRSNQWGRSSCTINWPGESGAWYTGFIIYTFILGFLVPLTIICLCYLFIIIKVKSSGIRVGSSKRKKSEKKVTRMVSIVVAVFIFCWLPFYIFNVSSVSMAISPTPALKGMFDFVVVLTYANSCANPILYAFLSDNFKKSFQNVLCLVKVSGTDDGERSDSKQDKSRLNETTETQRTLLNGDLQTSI
structure (smiles),measurement,setting,value
CCOc1cc(CN2CCC3(CC2)CC(=O)N(c2ccc(C(=O)O)cc2)C3)cc(OCC)c1-c1ccc(F)cc1.O=C(O)C(F)(F)F,Cp(f),[1],6 nM
same,concentration at 3 h,[2],34 nM
same,Activity,[3],inactive
same,Fu,[4],5.7%
same,Cp(f),[5],16.1 nM
same,Vd,[6],2.38 L/kg
same,Activity,[7],Active
same,Vd,[8],2.82 L/kg
same,Activity,[9],Non-Toxic
same,Activity,[10],59%
same,IC50,[11],> 15 µM
same,concentration at 3 h,[12],11 nM
same,Activity,[13],74%
same,IC50,[14],> 10 µM
same,solubility,[15],300 µg/mL
same,half-life,[16],16.5 h
same,Fu,[17],2.2%
same,IC50,[18],> 15 µM
same,Fu,[19],5.4%
same,half-life,[20],1.9 h
same,Activity,[21],84 - 94%
same,IC50,[22],> 15 µM
same,IC50,[23],> 10 µM
same,IC50,[24],45 µM
same,solubility,[25],5300 µg/mL
same,Vd,[26],1.39 L/kg
same,Cp(f),[27],1.6 nM
same,Cp(f),[28],0.2 nM
same,Activity,[29],Active
same,bioavailability,[30],41%
same,IC50,[31],> 50 µM
same,bioavailability,[32],40%
same,IC50,[33],> 10 µM
same,IC50,[34],> 50 µM
